The list is not random: actives were taken first. Their share in the collection is about 2.6%.
ARFGAP1 inh – rat ARFGAP1 inhibition | Q62848 | Arfgap1-stimulated ARF1 GTP hydrolysis, GDP FP detection | inhibition, % at 16.5 µM | hit rate 0.26% among 360,000;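 active = inhibition above a per-plate limit, mean inhibition of low control wells plus 3 SD, cut at about 25% in these data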
Target sequence (Q62848 1-136 limits assumed): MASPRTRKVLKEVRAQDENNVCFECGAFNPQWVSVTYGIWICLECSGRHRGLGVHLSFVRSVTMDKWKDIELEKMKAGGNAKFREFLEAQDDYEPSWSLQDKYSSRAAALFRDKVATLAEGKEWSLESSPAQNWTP
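material = rat Arfgap1 catalytic domain, aa 1-136 | also added = human ARF1(Δ1-17)-GTP substrate | compound dosing = one concentration, 16.5 µM, DMSO 1.26% | times = GTP hydrolysis reaction 2 h at 25 °C | measured by = FP, GDP Alexa 633 tracer displaced from anti-GDP antibody, 620/688 nm | evaluation = percent inhibition of Arfgap1-stimulated GTP hydrolysis | replication = single well per compound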
ASAP1 inh – inhibitors of human ASAP1 ArfGAP activity; Q9ULH1; ASAP1-stimulated ARF1 GTP hydrolysis, GDP FP detection; inhibition, % at 16.5 µM; hit rate 0.19% among 360,000; AID 624377; in the data active = inhibition above about 25%
Target sequence (Q9ULH1 325-724 limits assumed): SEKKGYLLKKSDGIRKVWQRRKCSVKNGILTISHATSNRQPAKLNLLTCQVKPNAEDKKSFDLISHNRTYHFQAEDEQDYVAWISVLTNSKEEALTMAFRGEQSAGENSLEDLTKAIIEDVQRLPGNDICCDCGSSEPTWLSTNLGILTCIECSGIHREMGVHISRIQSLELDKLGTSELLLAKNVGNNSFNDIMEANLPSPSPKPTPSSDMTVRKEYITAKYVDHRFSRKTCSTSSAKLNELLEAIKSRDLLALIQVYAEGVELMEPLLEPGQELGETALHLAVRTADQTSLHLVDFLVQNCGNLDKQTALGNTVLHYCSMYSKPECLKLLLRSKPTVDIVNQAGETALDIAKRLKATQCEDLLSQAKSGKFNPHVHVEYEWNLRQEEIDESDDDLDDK
SMARCA2 act – activators of SMARCA2 function; MG213 cells, MMTV-luciferase reporter, dexamethasone, overnight; activation, % at 9.1 µM; hit rate 1% among 370,000; in the data active = activation above about 7.8%
esBAF inh – SWI/SNF esBAF complex inhibition | mouse ES cells, Bmi1-luciferase knock-in reporter, 24 h; 100% = twice the neutral-well signal | reporter increase, % at 12.5 µM | hit rate 2% among 350,000 | AID 602393; in the data active = activation above about 40%; inconclusive = no clear call, values can overlap the other calls;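 also: a rise in the Bmi1 reporter signal indicates esBAF inhibition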
Of the large screens only hits and unclear results are named; the others gave an inactive call.

CCOC(=O)c1csc(NC(=O)c2cccs2)n1	esBAF inh 53
COc1cccc(-c2cc(C(=O)N3C(C)CCCC3C)no2)c1 (configuration not stated)	esBAF inh 49
CCCCc1nc2cc(C(=O)N3CCCCC3C(=O)OC)ccc2o1 (configuration not stated)	esBAF inh 64.4
COc1ccc(NC(=O)N2C[C@@H](O)COC[C@H]3O[C@@H](CC(=O)NC4Cc5ccccc5C4)CC[C@@H]32)cc1	none (no result: ARFGAP1 inh, ASAP1 inh, SMARCA2 act)
Cc1ccc(OCC(=O)Oc2cccc(C)c2C)cc1	none
CN(C)/C=C/C(=O)c1ccc(Oc2ccccc2)cc1	esBAF inh 51
CCCCc1nc2cc(C(=O)N3CCCCC3CC(=O)OCC)ccc2o1 (configuration not stated)	esBAF inh 55.6
CCC(SC1=Nc2ccccc2C2=NC(CC(C)C)C(=O)N12)C(=O)Nc1ccc2c(c1)OCO2 (configuration not stated)	esBAF inh 50.9
COc1ccc(C2CC(c3ccc4ccccc4c3)=NN2C(=O)CN2CCC(C(N)=O)CC2)cc1 (configuration not stated)	esBAF inh 48.5
Fc1ccc(-c2nc(-c3cccs3)no2)cc1	none (no result: esBAF inh)
Cc1nn(-c2nc3ccccc3s2)c(N)c1Sc1ccc(F)cc1	esBAF inh 88.6
O=C(COc1ccccc1F)N/N=C1\CCCc2ccccc21	esBAF inh 61.2
O=C(C1CC1)N1C[C@@H]2[C@H](c3ccccc31)[C@@H](CO)N2Cc1ccccc1Cl	none (no result: ARFGAP1 inh, ASAP1 inh, SMARCA2 act)
COc1ccccc1NC(=O)c1ccc(Br)o1	none
Cc1ccc(C(=O)Nc2ccc(N3CCCC3)cc2)cc1	esBAF inh 43.9
COc1ccc(C(=O)Nc2cc(Cl)ccc2OC(=O)c2ccc(OC)cc2)cc1	esBAF inh 69 (no result: ARFGAP1 inh, ASAP1 inh, SMARCA2 act)
COCCn1c(C)cc(C(=O)COC(=O)c2ccc([N+](=O)[O-])o2)c1C	none
Cn1c(SCc2c(F)cccc2Cl)nnc1-c1cccs1	esBAF inh 65.3
CCC(C)C(=O)Nc1cc(Cl)ccc1C(=O)O (configuration not stated)	none (no result: esBAF inh)
NNC(=O)c1ccc2nc(-c3ccc(Br)cc3)cn2c1	none (no result: esBAF inh)
C[C@H]1CN([C@@H](C)CO)C(=O)c2cc(NC(=O)Cc3ccccc3)ccc2O[C@H]1CN(C)C	none (no result: ARFGAP1 inh, ASAP1 inh, SMARCA2 act)
O=C(NCc1ccco1)c1sc2cc(Cl)ccc2c1Cl	none
Cn1c(C(=O)NCCC2=CCCCC2)cc2c(=O)n3ccccc3nc21	esBAF inh 44
COc1ccc(C2CC(c3ccc(Cl)cc3)=NN2C(C)=O)cc1 (configuration not stated)	esBAF inh 51.6
CCN1C(=O)S/C(=C\c2ccc(N3CCOCC3)cc2C)C1=O	esBAF inh 55.4
COc1ccc(C(=O)CCc2ccccc2)cc1	esBAF inh 48
CCOC(=O)C(C(=O)Nc1ccccn1)C1CCCCC1 (configuration not stated)	none
Clc1ccccc1OCCn1cnc2ccccc21	esBAF inh 51.2
CN(C)S(=O)(=O)Oc1cccc(C(=O)Nc2cccc(Cl)c2)c1	esBAF inh 44.4
COCC(=O)N(C)C[C@@H]1Oc2cc(-c3ccc(F)cc3)ccc2S(=O)(=O)N([C@@H](C)CO)C[C@@H]1C	none (no result: ARFGAP1 inh, ASAP1 inh, SMARCA2 act)
CC1(C)CC(=O)C=C(c2ccc(Oc3ccccc3)cc2)C1	esBAF inh 68
O=C(Nc1ccc(N2CCOCC2)cc1)c1cc2ccccc2o1	esBAF inh 46.1
CCOC(=O)c1cccc(NC(=O)c2cccnc2)c1	none
C[C@@H]1CN([C@H](C)CO)C(=O)c2cc(NS(=O)(=O)c3ccc(F)cc3)ccc2O[C@@H](C)CCCCO[C@H]1CN(C)Cc1ccc(Cl)c(Cl)c1	none (no result: ARFGAP1 inh, ASAP1 inh, SMARCA2 act)
O=C(CSCc1ccccc1Cl)N1CCN(c2ccccn2)CC1	esBAF inh 58
Cc1ccccc1NC(=O)c1ccc2ccccc2c1	esBAF inh 45
CC(=O)c1ccc(-c2nnc(CCC(=O)N3CCCC(C(=O)CC(C)C)C3)o2)s1 (configuration not stated)	esBAF inh 83
Cc1ccc(C(=O)NC(=S)Nc2ccc(N3CCOCC3)cc2)c(C)c1	SMARCA2 act 7.9
C[C@H]1CN([C@@H](C)CO)C(=O)c2cc(C#Cc3cccc(F)c3)cnc2O[C@H]1CN(C)C(=O)C1CCOCC1	none (no result: ARFGAP1 inh, ASAP1 inh, SMARCA2 act)
CC1CN(Cc2csc(-c3ccc(Cl)cc3)n2)CC(C)O1 (configuration not stated)	esBAF inh 47
O=C(Nc1ccc2c(c1)OCCO2)C1CCCN(S(=O)(=O)c2cccs2)C1 (configuration not stated)	esBAF inh 48.2 (no result: ARFGAP1 inh, ASAP1 inh, SMARCA2 act)
COc1ccc(O)c(-c2cc(-c3cccc(Br)c3)n[nH]2)c1	esBAF inh 62.0
O=C(Nc1ccc(CN2CCOCC2)cc1)c1cc2ccccc2o1	none
COc1cccc(C(=O)Nc2cccc3ccccc23)c1OC	none
C[C@H](CO)N1C[C@H](C)[C@H](CN(C)C(=O)C2CCCCC2)OCCCC[C@H](C)Oc2ccc(N(C)C)cc2C1=O	none (no result: ARFGAP1 inh, ASAP1 inh, SMARCA2 act)
CCOC(=O)Cc1csc(NC(=O)Nc2ccc(Cl)cc2)n1	none (no result: esBAF inh)
O=C(Nc1ccccc1O)c1ccc(Cl)cc1	none
O=C(NCC1CCOCC1)c1ccc2nc(Cc3cccc(Cl)c3)oc2c1	esBAF inh 46
O=c1[nH]c2ccccc2nc1/C=C/c1ccccc1	none (no result: esBAF inh)
COC(=O)c1cnc2ccccc2n1	SMARCA2 act 7.8
O=C(COC(=O)/C=C/c1ccco1)NCc1ccco1	none
COc1cccc(C#Cc2cnc3c(c2)C(=O)N([C@@H](C)CO)C[C@H](C)[C@H](CN(C)C)O3)c1	none (no result: ARFGAP1 inh, ASAP1 inh, SMARCA2 act)
C[C@H](CO)N1C[C@H](C)[C@H](CN(C)C(=O)c2ccc(F)cc2)Oc2ncc(C#C[C@@H](C)O)cc2C1=O	none (no result: ARFGAP1 inh, ASAP1 inh, SMARCA2 act)
COc1ccc(NC(=O)c2cc(OC)c(OC)c(OC)c2Br)cc1OC	none (no result: esBAF inh)
CCCc1ccc(-c2csc(NC(=O)C3=COCCO3)n2)cc1	esBAF inh 65
Oc1ccc(/C=N/N2CCCCC2)c(O)c1O	none
CCCn1cccc(C(=O)Nc2ccc(OC)cc2)c1=O	none
O=C(Nc1ccc(C(F)(F)F)cc1)c1ccccc1	esBAF inh 53.5
Cc1noc(C(=O)Nc2cccc(O)c2)c1Cl	none
COc1ccc(NC(=O)Nc2ccc3c(c2)C(=O)N([C@H](C)CO)C[C@H](C)[C@@H](CN(C)C(=O)NC(C)C)OCCCC[C@H](C)O3)cc1	none (no result: ARFGAP1 inh, ASAP1 inh, SMARCA2 act)
CCCn1c2ccccc2c2nc3ccccc3nc21	none (no result: esBAF inh)
CC(=O)N1[C@@H]2Cn3c(ccc(-c4ccccc4F)c3=O)[C@H]1[C@@H](C(=O)NC1CCC1)[C@@H]2CO	none (no result: ARFGAP1 inh, ASAP1 inh, SMARCA2 act)
Cn1c(=O)c(C(=O)Nc2ccccc2S(N)(=O)=O)c(O)c2ccccc21	esBAF inh 52
CCNC(=O)C[C@@H]1CC[C@@H](NS(=O)(=O)c2ccc(C)cc2)[C@H](CO)O1	none (no result: ARFGAP1 inh, ASAP1 inh, SMARCA2 act)
O=C(NC(=O)N1CCN(c2ccccc2)CC1)c1ccc(Cl)cc1	esBAF inh 49.5
C[C@H]1CN([C@@H](C)CO)C(=O)c2cc(NC(=O)Cc3ccccc3)ccc2O[C@H]1CN(C)S(=O)(=O)c1ccccc1	none (no result: ARFGAP1 inh, ASAP1 inh, SMARCA2 act)
Cc1cc(=O)oc2cc(NC(=O)c3cccc(Br)c3)ccc12	none
CCCC(=O)Nc1nnc(/C=C/c2ccccc2)s1	none
Cc1cc(O)c(NC(=O)c2ccc(Br)o2)cc1C	esBAF inh 67
CC(=O)c1cccc(S(=O)(=O)Nc2cccc(S(=O)(=O)NC3=NCCC3)c2)c1	SMARCA2 act 10 (no result: esBAF inh)
CC(=O)Nc1ccc(N/C(=N\S(=O)(=O)c2ccccc2)c2ccccc2)cc1	none
Cc1ccccc1NC(=O)Cc1nc(COC(=O)c2cc(Br)ccc2O)cs1	none

Assay outcomes from PubChem.
